Screens as filed in PubChem BioAssay.
KLK7 zymogen act: proKLK7 (human) activation, primary screen. P49862. purified proKLK7, EDANS-DABCYL substrate fluorescence; 100% is mature enzyme control, 0% vehicle. activation, % at 7 µM. actives 0.9% (n = 370,000). AID 652039;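 active = activation above the mean of all tested compounds plus 3 SD, computed per campaign excluding outliers beyond control limits, cut at about 13% in these data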
MIN6 prolif-1: inducers of beta-cell replication in MIN6 cells; AID 2380; actives 0.29% (n = 330,000); proliferation, % at 10 µM; MIN6 cells proliferation, ATPlite luminescence, 48 h; cells starved in 0.2% serum; 100% = growth in 10% serum;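 active = compounds whose signal lies at least 3.5 SD above the mean of all wells on their plate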
Yeast superoxide: lowers age-related superoxide in aged yeast cells; S. cerevisiae aged cells, superoxide DHE fluorescence; active compounds read low; superoxide response (% of plate mean), % at 10 µM; actives 0.18% (n = 330,000); AID 2690;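 active = superoxide response under a set limit, about three screen SD below normal, cut at about 65% in these data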;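 note: yeast aged for seven days with compound at 30 °C before DHE staining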
V-ATPase pHluor: alters yeast V-ATPase proton transport; actives 0.37% (n = 350,000); S. cerevisiae, pHLuorin cytosolic pH fluorescence; AID 504577; response, % at 10 µM; in the data active = response mostly above about 7.3%, no sharp cut-off; inactive = mostly below about 5.4%; note: actives read high
T cell HTS: T cell immune modulators affecting CD8 T cell-vesicle binding. response (vesicle binding), % at 7 µM. actives 0.068% (n = 330,000). 2C CD8+ T cell-vesicle binding, flow cytometry; active compounds read low. AID 2052;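 active = response, share of CD8 T cells binding vesicles, and their 90th percentile fluorescence all below set limits, cut at about 80% in these data, passing the limit was not always enough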;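 note: values below 100% mean blocked vesicle binding to the CD8+ T cells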
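System: murine 2C transgenic CD8+ T lymphocytes; also added: QL9-loaded Drosophila micro-vesicles; times: binding 1.5 h at 37 °C; measured by: flow cytometry, PE anti-B7-1 (FL2) versus Alexa647 anti-CD8 (FL8), PFA-fixed; control set: Peptide-free naked vesicles (low) and QL9 vesicles with 0.7% DMSO vehicle (high)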
Rce1 inh: inhibitors of yeast Ras-converting enzyme; Q03530; calls only; AID 2563; yeast membranes, quenched prenylated peptide cleavage fluorescence; actives 0.27% (n = 290,000);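 active = fall in fluorescence gain of 50% or more versus controls, with final raw signal at or below 3038400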
Target sequence (Q03530 whole entry, looked up): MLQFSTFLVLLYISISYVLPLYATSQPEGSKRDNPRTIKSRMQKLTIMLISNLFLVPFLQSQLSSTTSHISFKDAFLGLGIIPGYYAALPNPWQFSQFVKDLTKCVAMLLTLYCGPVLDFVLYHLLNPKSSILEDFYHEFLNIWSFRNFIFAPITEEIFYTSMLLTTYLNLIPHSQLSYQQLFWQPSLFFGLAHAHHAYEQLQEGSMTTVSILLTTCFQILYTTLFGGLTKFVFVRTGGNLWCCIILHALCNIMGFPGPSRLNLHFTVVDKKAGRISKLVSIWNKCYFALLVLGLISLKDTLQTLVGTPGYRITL
MIN6 prolif-2: MIN6 beta-cell replication induction, confirmed; shares compounds with MIN6 prolif-1; proliferation increase, % at 50 µM; 920 tested, under 10 active; AID 463095; MIN6 beta-cell proliferation, ATPlite luminescence, 48 h; cells kept in 0.2% serum; scaled between 0.2% and 10% serum;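 active = proliferation increase above 40% at any of the four tested concentrations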
Of the large screens only hits and unclear results are named; the others gave an inactive call (follow-up assays come after a bar, where shown). A selection: hits, their analogues and other compounds. The true share with any hit is near 1.9%.

CCOC(=O)c1cn(CC)c2cc(N3CCN(C)CC3)c(F)cc2c1=O	none
O=c1c2ccccc2nc(SCc2cn3ccsc3n2)n1-c1ccccc1	MIN6 prolif-1 6.1 | MIN6 prolif-2 inactive
COCCCN1C(=O)[C@H](CC(=O)N2CCSCC2)[C@]2(C(=O)OC)CCCCC=C12	none (no result: MIN6 prolif-1, Yeast superoxide, V-ATPase pHluor, T cell HTS, Rce1 inh)
COc1ccc(C(CNC(=O)CCNC(=O)c2ccc(Br)cc2)N2CCOCC2)cc1 (configuration not stated)	MIN6 prolif-1 12 | MIN6 prolif-2 inactive
COC(=O)C1=C(C)N(Cc2ccccc2C(F)(F)F)C(=NCc2ccc3c(c2)OCO3)NC1c1cccc(Cl)c1 (configuration not stated)	none (no result: MIN6 prolif-1, Yeast superoxide, V-ATPase pHluor, T cell HTS, Rce1 inh)
C/C(=N\NC(=O)c1ccccn1)C12CC3CC(CC(C3)C1)C2	MIN6 prolif-1 6.6 | MIN6 prolif-2 inactive
COc1ccccc1CNC(=O)CSc1ccc(-c2cccs2)nn1	MIN6 prolif-1 7.8 | MIN6 prolif-2 inactive
CCOc1cc(/C=C/C(=O)c2ccc(O)cc2)ccc1OCC(=O)N(C)C	none
COc1ccc(Br)cc1C(=O)CCC(=O)OCC(=O)Nc1cc(C(N)=O)cc(C(N)=O)c1	none (no result: Yeast superoxide, T cell HTS, Rce1 inh)
Cc1cc(C)n(CC(=O)NCc2ccccc2)c(=O)c1C#N	MIN6 prolif-1 6.0 | MIN6 prolif-2 inactive
COc1cc(/C=C2\CC/C(=C\c3cc(OC)c(OC)c(OC)c3)C2=O)cc(OC)c1OC	none
COC(=O)c1sccc1NC(=O)c1c(Cl)cnn1C	MIN6 prolif-1 9.0 | MIN6 prolif-2 inactive
Cc1ccc(-n2nnnc2CNC(=O)C2CC(=O)N(c3ccc(F)cc3)C2)cc1C (configuration not stated)	MIN6 prolif-1 12.4 | MIN6 prolif-2 inactive
O=C(O)c1c[nH]c2ccc(F)cc2c1=O	MIN6 prolif-1 6.8 | MIN6 prolif-2 inactive
O=C(NCc1nnnn1-c1ccc(F)cc1)C1CC(=O)N(c2ccc(F)cc2)C1 (configuration not stated)	none
COc1ccc(C(=O)NCCCNC(=O)c2cnccn2)cc1Br	MIN6 prolif-1 9.2 | MIN6 prolif-2 inactive
COc1cc(C=Nc2cccc([N+](=O)[O-])c2C)ccc1OC(C)=O	MIN6 prolif-1 6.4 | MIN6 prolif-2 inactive
COc1cccc(/C=N/NC(=O)CO/N=C(\C)c2cccs2)c1OC	MIN6 prolif-1 4.6 | MIN6 prolif-2 inactive
OCC[C@@H]1C[C@@H](O)[C@H](O)[C@]2(CCCc3ccccc3O2)O1	MIN6 prolif-1 14 | MIN6 prolif-2 inactive
O=C(Nc1ccc(-c2ccco2)cc1)C1CCCN(Cc2ccc(CO)o2)C1 (configuration not stated)	MIN6 prolif-1 11 | MIN6 prolif-2 inactive
O=C(c1ccccc1)N1CCN(c2ccccc2)CC1	none (no result: MIN6 prolif-1, Yeast superoxide, T cell HTS, Rce1 inh)
Cc1ccc2c(CN3CCN(CCO)CC3)cc(=O)oc2c1C	none (no result: T cell HTS)
O=C(Nc1cccc(N2C(=O)C3C4C=CC(C4)C3C2=O)c1)c1cccs1 (configuration not stated)	none
CN(C)C(/C=C/Nc1cccc([N+](=O)[O-])c1)=C(C#N)C#N	MIN6 prolif-1 8.1 | MIN6 prolif-2 inactive
CCC(Cc1ccccc1)NC(=O)Cn1cccc1C(=O)c1ccccc1 (configuration not stated)	MIN6 prolif-1 16 | MIN6 prolif-2 inactive
CCCCc1c(-c2ccccc2OC)ncn1Cc1ccc(F)c(F)c1	none (no result: MIN6 prolif-1, Yeast superoxide, V-ATPase pHluor, T cell HTS, Rce1 inh)
COCCN(C(=O)c1ccc(-c2ccc([N+](=O)[O-])cc2)o1)c1c(N)n(CC(C)C)c(=O)[nH]c1=O	none (no result: Yeast superoxide, T cell HTS, Rce1 inh)
CCOC(=O)C1CCN(C(=O)C2(NC(=O)Nc3ccc(F)cc3F)CCCCC2)CC1	MIN6 prolif-1 7.6 (no result: Rce1 inh) | MIN6 prolif-2 inactive
CCC[C@@H](O)c1cc2cc(OC)c(OC)cc2c(=O)o1	MIN6 prolif-1 11.5 (no result: Rce1 inh) | MIN6 prolif-2 inactive
O=C(NCc1ccc(F)cc1)C1CCCN1C(=O)Nc1cccc(F)c1 (configuration not stated)	none
CSc1ncccc1C(=O)OCC(=O)NC1CCCCC1	none (no result: Rce1 inh)
